For orientation: IC50 means the concentration at which inhibition is half-maximal. The AUC(0-inf) is total exposure, with the tail of the curve extrapolated. As usually defined, the MRT last is the average time that molecules of a dose stay in the body. The clearance is the volume of plasma or blood freed of the substance per unit of time. Read a low clearance as a low capacity for elimination. By AUC(0-t) is commonly meant the area under the concentration-time curve up to a stated or last time point. High values mean high exposure, low ones low exposure.

Molecules are shown by their SMILES. Activity calls are given as the source filed them. No cut-off for these calls is given here.

We go through one molecule from ChEMBL document CHEMBL4831496, “Noncovalent EGFR T790M/L858R inhibitors based on diphenylpyrimidine scaffold: Design, synthesis, and bioactivity evaluation for the treatment of NSCLC” (Eur J Med Chem, 2021).

A short description of data set [1]: Elimination half life in Sprague-Dawley rat at 25 mg/kg, iv measured for 24 hrs by LC-MS/MS analysis. The format is ADME, organism-based. The following applies: in vivo, read-out: beta t1/2 (converted). A digest of the protocol: (§1)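 Male Sprague-Dawley rats (200 ± 20 g), acclimatised 1 week at 25 ± 2 °C, 50-60% RH; six rats given 25 mg/kg by tail vein. Retro-orbital blood into heparin at 10, 20, 40 min and 1, 2, 3, 4, 6, 8, 12, 24 h. Plasma ethyl acetate-extracted and quantified by LC-MS/MS, transition m/z 485.3/452.3.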

The test system of data set [2] is L02. The experiment in a line: Antiproliferative activity against human L02 cells assessed as reduction in cell viability incubated for 72 hrs by CCK8 assay. The format is cell-based. The following applies: L02, 72 h.
For data set [3], the system named is NCI-H23. Put plainly: Antiproliferative activity against human NCI-H23 cells harboring KRAS mutant assessed as reduction in cell viability incubated for 72 hrs by CCK8 assay. The following applies: NCI-H23, 72 h. Type of data set: functional, cell-based. The method in brief: (§2)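 Cells kept as monolayers at 37 °C, 5% CO2, seeded 3000-4000/well for 12 h, then exposed to compounds for 72 h. CCK-8 added for 1-2 h at 37 °C, absorbance read at 450 nm. Each dose run in triplicate, experiment repeated at least three times. IC50 taken from dose-response curves.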
(In general: Tetrazolium assays rely on reduction of a dye to a coloured formazan, in cell work by metabolically active cells.)

Data set [4] has as its system NCI-H1975. Put plainly: Induction of cell cycle arrest in human NCI-H1975 cells assessed as accumulation of cells at G2/M phase at 0.5 uM incubated for 48 hrs by propidium iodide staining based flow cytometry analysis (reference value: 30.23%). Type of data set: functional.
Data set [5] has as its system NCI-H1975. Put plainly: Induction of apoptosis in human NCI-H1975 cells assessed as late apoptotic cells at 0.5 uM incubated for 48 hrs by AnnexinV/FITC and propidium iodide staining based flow cytometry analysis (reference value: 0.73%). Type of data set: functional. On the technique in general: Flow cytometry measures light scatter and fluorescence of single cells or particles in a stream.

Data set [6] has as its system NCI-H1975. Put plainly: Induction of morphological changes in human NCI-H1975 cells assessed as increase in fusiform and sickle cell type abnormal cells at 0.5 to 2 uM incubated for 48 hrs by DAPI staining based fluorescence microscopic analysis. The format is functional. The following applies: dose 0.5-2 µM. The method in brief: (§3)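 H1975 cells seeded at about 2 × 10⁵/well for 12 h, then treated. Cells fixed in 10% formaldehyde for 10 min, stained with DAPI for 10 min at room temperature and examined by fluorescence microscopy. Cell shape was also viewed under natural light.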

For data set [7], the system named is NCI-H1975. Put plainly: Induction of morphological changes in human NCI-H1975 cells assessed as chromatin shrinkage and gathering to nuclear membrane at 0.5 to 2 uM incubated for 48 hrs by DAPI staining based fluorescence microscopic analysis. Type of data set: functional, cell-based. The following applies: dose 0.5-2 µM. The method in brief:
as §3

Data set [8] can be described thus: AUC (0 to infinity) in Sprague-Dawley rat at 25 mg/kg, iv by LC-MS/MS analysis. Type of data set: ADME, organism-based. The arrangement: route intravenous, time infinity, dose 25 mg/kg. The following applies: in vivo. The method in brief:
as §1

In data set [9] the test system is NCI-H1975. The experiment in a line: Antimigratory activity against human NCI-H1975 cells assessed as narrowing of scratch width at 0.5 to 2 uM incubated for 24 to 48 hrs by scratch wound healing assay based fluorescence microscopic analysis. Type of data set: functional, cell-based. The following applies: dose 0.5-2 µM, time 24-48 hrs. A digest of the protocol:
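H1975 monolayers cultured 48 h at 37 °C, then scratched and washed with PBS. Cells treated at […] and imaged by fluorescence microscope at 0, 24 and 48 h, with an untreated negative control.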

Data set [10] can be described thus: MRT (0 to t) in Sprague-Dawley rat at 25 mg/kg, iv measured for 24 hrs by LC-MS/MS analysis. The following applies: in vivo. The format is ADME, organism-based. A digest of the protocol:
as §1

Data set [11] can be described thus: Clearance in Sprague-Dawley rat at 25 mg/kg, iv measured for 24 hrs by LC-MS/MS analysis. Type of data set: ADME, organism-based. The following applies: in vivo. A digest of the protocol:
as §1

A short description of data set [12]: AUC (0 to t) in Sprague-Dawley rat at 25 mg/kg, iv measured for 24 hrs by LC-MS/MS analysis. The format is ADME, organism-based. The following applies: in vivo. The arrangement: dose 25 mg/kg, time 24 hrs. A digest of the protocol: as §1
For data set [13], the system named is A-431. The experiment in a line: Cytotoxicity against human A-431 cells harboring wild type EGFR assessed as reduction in cell viability incubated for 72 hrs by CCK8 assay. Type of data set: cell-based. The following applies: A-431, 72 h. A digest of the protocol: as §2
Data set [14] relates to NCI-H1975. The experiment in a line: Antiproliferative activity against human NCI-H1975 cells harboring EGFR L858R/T790M mutant assessed as reduction in cell viability incubated for 72 hrs by CCK8 assay. The following applies: NCI-H1975, 72 h. The format is functional, cell-based. A digest of the protocol: as §2
Data set [15] deals with A549. The experiment in a line: Antiproliferative activity against human A549 cells harboring KRAS G12S mutant assessed as reduction in cell viability incubated for 72 hrs by CCK8 assay. Type of data set: functional, cell-based. The following applies: A549, 72 h. A digest of the protocol: as §2

Turning to `O=C(NO)c1ccccc1Nc1nc(Nc2ccc(OCCN3CCOCC3)cc2)ncc1Cl`, the half-life in [1] is 9.51 h. Besides, the 50% inhibitory concentration (IC50) was 3050 nM in data set [2]; 625 nM in data set [3]; 1070 nM in [13]; 97.8 nM in data set [14]; 97.7 nM in [15]. Further, the results for the Activity in data set [4] and in [5] were 70.99% and 0.56%, respectively. Besides, the outcome in data set [6], in data set [7] and in [9] was Active. The same molecule registered an area under the curve AUC(0-inf) in [8] of 45200 ng·h/mL. For the same molecule, in data set [10], the mean residence time MRT last at 24 h was 8.2 h. This molecule also showed a clearance in data set [11] of 9.23 mL/min/kg. This molecule came in with an exposure AUC(0-t) at 24 h in data set [12] of 37600 ng·h/mL.
